Experimental data gathered from unrelated publications.
Each line is one published result; the experiments were not run side by side.
Target: Casein kinase I isoform gamma-1 (CSNK1G1, Homo sapiens, UniProt Q9HCP0)

O=C(c1ccc(Nc2ncc(Cl)c(-c3cc4ccccc4s3)n2)cc1)N1CCC(N2CCCC2)CC1  remaining binding (binding, competition with immobilised ligand; 1 µM): 80%
C[C@@H]1CN(c2cc(-c3n[nH]c4ccc(OC5(C)CC5)cc34)ncn2)C[C@H](C)O1  remaining binding (cell-free assay, competition with immobilised ligand; 0.1 µM): 100%
CN(CCCC(F)(F)F)c1nccc(-c2cnn3ncccc23)n1  remaining binding (binding; 1 µM): 100%
CNC(=O)[C@@H]1CC[C@@H](n2c(-c3ccc4cnccc4c3)nc3ccc(C(=O)NCc4cccc(C(N)=O)c4)cc32)C1  remaining binding (binding, competition with immobilised ligand; 1 µM): 100%
NS(=O)(=O)c1cc(NC(=O)Cc2ccccc2)ccc1Oc1cccc(Cl)c1  remaining binding (cell-free assay, competition with immobilised ligand; 1 µM): 89%
Nc1ncc2c(n1)-c1c([nH]c3ccc(C#CC4CC4)cc13)CCCC2  remaining binding (binding, competition with immobilised ligand; 1 µM): 79%
O=C(Nc1c[nH]nc1C(=O)NC1CCNCC1)c1cc(F)cc(F)c1  remaining binding (binding, competition with immobilised ligand; 1 µM): 89%
c1cncc(-c2cccc(Nc3nccc(NC4CCCCC4)n3)c2)c1  remaining binding (binding, competition with immobilised ligand; 10 µM): 89%
O=C(NCCCN1CCOCC1)c1ccc(Nc2ncc(Cl)c(-c3ccc(Cl)s3)n2)cc1  remaining binding (binding, competition with immobilised ligand; 1 µM): 88%
CN(C)c1nccc(-c2cnn3ncccc23)n1  remaining binding (binding; 1 µM): 100%
CN(C)c1ncnc(-c2ccc3nc(Nc4cc(CN5CCN(C(=O)CC(F)(F)F)CC5)ccn4)[nH]c3c2)c1Cl  remaining binding (cell-free assay, competition with immobilised ligand; 1 µM): 76%
N[C@H]1CCN(c2nccc(-c3cnn4ncccc34)n2)C1  remaining binding (binding; 1 µM): 82%
Cn1nc(C(=O)NCc2ccc(C(=O)O)cc2)cc1-c1ccc2[nH]ccc2c1  remaining binding (cell-free assay, competition with immobilised ligand; 0.1 µM): 91%
C[C@H]1CCN(c2nccc(-c3cnn4ncccc34)n2)C1  remaining binding (binding; 1 µM): 85%
CC(=O)c1c(NS(C)(=O)=O)c2cc(-c3ccc(Cl)cc3)c(-c3ccc(Cl)cc3Cl)nc2n(C)c1=O  remaining binding (cell-free assay, competition with immobilised ligand; 1 µM): 92%
Cc1cnn2ncc(-c3ccnc(N(C)C)n3)c2c1  remaining binding (binding; 1 µM): 73%
COc1cnc(Nc2cccc(S(N)(=O)=O)c2)nc1N1CCN(c2ccccc2)C(=O)C1  remaining binding (binding, competition with immobilised ligand; 1 µM): 100%
CCCCN(CCCC)C(=O)CN1C[C@H](c2cc(OC)c3c(c2)OCO3)[C@@H](C(=O)O)[C@@H]1CC(C)(C)CCC  remaining binding (cell-free assay, competition with immobilised ligand; 1 µM): 100%
CN(C)c1nccc(-c2cnc3ncccn23)n1  remaining binding (binding; 1 µM): 81%
